# Data reported in PubChem BioAssay.
# Calls of active or inactive are those of the source.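 Rule for the calls, unless noted: active = duplicate-averaged activation above buffer control mean plus 5 SD of those controls; inactive = the rest.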
# Tested on: not listed separately
# Assay: thallium flux activation in parental CHO cells, counter-screen for KCNQ1 potentiator project (AID 493006);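 for activation: fluorescence ratio of max minus min over baseline after K+ and Tl+ depolarization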
# Details: parental CHO-K1 cells, FluxOR thallium flux, at 10 µM; hits give high values
# In short: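 Benchmarks – buffer and R-L3 controls · Assay system – untransfected host CHO-K1 cells with FluxOR thallium dye · Measure – fluorescence change ratio scaled 0% buffer, 100% R-L3 · Technique – kinetic thallium-flux fluorescence · Timing – overnight 37 °C plating, 90 min RT dye, 20 min compound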
SMILES,outcome,activation
O=c1c2cc(Cl)cc(Cl)c2nc2n1CCC2,inactive,–
COc1ccc(C(=O)NC(=S)N2CCC(C)CC2)cc1Br,–,185% (active)
O=C(NC(=S)NCc1ccccc1)c1ccc(Br)o1,–,434% (active)
Fc1ccc(/C=N/NC(=S)Nc2ccc(Cl)cc2)cc1F,inactive,–
CC1=NN(C(=O)c2csc(C(C)C)c2)C(O)(C(F)(F)F)C1 (stereo not given),–,164% (active)
COC(=O)c1ccsc1NC(=O)CN1CCN(Cc2ccc3c(c2)OCO3)CC1,inactive,–
O=C(NNC(=O)c1ccc(Cl)c(Cl)c1)c1ccncc1,inactive,–
O=C(ONC1=NCCCCC1)c1ccc(Cl)cc1,inactive,–
CCOC(=O)CSc1nc2ccccc2c(=O)n1-c1ccc(C)cn1,inactive,–
CCCCn1c(=S)[nH]c2ncccc2c1=O,inactive,–
COc1cccc2sc(Nc3nnc(-c4ccc(F)cc4)o3)nc12,–,394% (active)
Cc1ccc(O)c(C(=O)CC(=O)c2cccc(F)c2)c1,inactive,–
C/C(=N\NC(=O)c1cccc(Br)c1)c1ccccn1,inactive,–
COc1ccc(N2CCN(C(=S)NC(=O)c3cccs3)CC2)c([N+](=O)[O-])c1,–,139% (active)
COc1ccccc1NC(=O)Cn1cnc2c(oc3nc4c(cc32)CCCC4)c1=O,inactive,–
Cc1cc(/C=C2\C(=N)N3N=C(C(C)C)SC3=NC2=O)c(C)n1Cc1ccccc1,inactive,–
CNCc1ccccc1Sc1cccc2ccccc12,inactive,–
Cc1cc(C(c2cc(C)c(N)c(C)c2)c2ccco2)cc(C)c1N,–,189% (active)
CCOC(=O)/C(C)=N/NC(=O)c1cccc([N+](=O)[O-])c1,–,170% (active)
N#CC1(c2ccc(NC(=O)c3ccccc3F)cc2)CCCC1,inactive,–

SMILES,outcome,activation
COc1ccc(OC)c(NC(=O)C(=O)NNC(=O)C23CC4CC(CC(C4)C2)C3)c1,–,404% (active)
S=C(Nc1ccc(Br)cc1)N1CCn2cccc2C1c1cccnc1 (stereo not given),inactive,–
Oc1c(N=NC(=S)Nc2ccccc2F)c2ccccc2n1Cc1ccccc1,–,143% (active)
COc1ccc(/C=C2\SC(=Nc3ccccc3OC)NC2=O)cc1,inactive,–
CC(CCc1ccccc1)NC(=S)NC(=O)c1ccco1 (stereo not given),–,214% (active)
Cn1c(=O)n(CCc2ccccc2)c2ccccc21,inactive,–
CCN(CC)C(=O)c1[nH]cnc1C(=O)NCC(=O)OC(C)(C)C,inactive,–
CCCCCCCCCCCCN1[C@@H](CC(=O)O)c2cc(F)ccc2S1(=O)=O,–,230% (active)
OC(C#CCCN1CCCCC1)(c1ccccc1)c1ccccc1,inactive,–
COc1ccc(OCc2cc(C(=O)N(C)CC3CCCCO3)no2)c(Cl)c1 (stereo not given),inactive,–
Cc1ccc(S(=O)(=O)NN2C(=O)/C(=C/c3cccs3)SC2=S)cc1,–,163% (active)
Cc1cc(-c2csc3nc[nH]c(=S)c23)cc(C)c1C,–,286% (active)
COc1ccc(/C=N/N=C2/NC(=O)C(c3ccccc3)S2)c(OC)c1 (stereo not given),inactive,–
Cc1ccc(-n2cccc2/C=C2\C(=N)N3N=C(C(C)C)SC3=NC2=O)cc1,inactive,–
Cc1nc(SC(C)C(=O)c2c(N)n(C)c(=O)n(C)c2=O)c2c(C)c(C)sc2n1 (stereo not given),–,199% (active)
CC(C)c1ccc(C(=O)NC2=NCCS2)cc1,inactive,–
N#C/C(=C\c1ccc(-c2ccccc2[N+](=O)[O-])o1)C(=O)Nc1nc(-c2cccs2)cs1,–,208% (active)
Cc1ccc(F)cc1S(=O)(=O)NCc1ccc(N2CCN(C)CC2)cc1,inactive,–
CCOc1ccc2nc(N3C(=O)/C(=C/c4ccccc4)NC3=S)sc2c1,–,442% (active)
O=C(NC(=S)Nc1cccnc1)c1cc2ccccc2o1,–,184% (active)

# Molecular target: Potassium voltage-gated channel subfamily KQT member 1 (Homo sapiens) (UniProt P51787)
# Sequence (P51787 whole entry, looked up): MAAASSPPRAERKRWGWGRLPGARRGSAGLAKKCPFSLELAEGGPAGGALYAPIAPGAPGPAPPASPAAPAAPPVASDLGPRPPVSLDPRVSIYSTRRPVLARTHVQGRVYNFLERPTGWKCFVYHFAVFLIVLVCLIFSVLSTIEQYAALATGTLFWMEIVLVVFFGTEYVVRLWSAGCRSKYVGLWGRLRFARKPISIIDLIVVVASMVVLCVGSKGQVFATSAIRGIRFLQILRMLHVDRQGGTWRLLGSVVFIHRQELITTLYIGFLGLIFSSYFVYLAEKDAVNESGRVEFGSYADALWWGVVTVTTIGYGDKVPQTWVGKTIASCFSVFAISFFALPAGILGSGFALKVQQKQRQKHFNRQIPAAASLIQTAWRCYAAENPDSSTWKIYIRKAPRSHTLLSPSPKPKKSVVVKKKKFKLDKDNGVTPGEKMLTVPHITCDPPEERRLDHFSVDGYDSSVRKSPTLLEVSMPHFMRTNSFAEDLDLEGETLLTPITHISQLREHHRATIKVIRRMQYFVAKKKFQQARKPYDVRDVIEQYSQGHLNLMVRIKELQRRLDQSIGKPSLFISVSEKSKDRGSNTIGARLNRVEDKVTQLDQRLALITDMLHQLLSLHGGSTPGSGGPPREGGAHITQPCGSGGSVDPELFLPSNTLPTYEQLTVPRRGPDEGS
# Assay: KCNQ1 potassium channel potentiators, confirmation, FluxOR thallium flux, CHO cells, duplicates (AID 493007;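 active = potentiation averaged over duplicate wells exceeding buffer-only control mean by more than 3 SD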;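 for outcome: cells depolarized by a potassium plus thallium sulfate stimulus after compound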)
# Details: KCNQ1 cell line, FluxOR thallium flux fluorescence, at 10 µM; hits give high values, % of reference activator effect, buffer zero
# In short: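 Material: CHO cells stably expressing the KCNQ1 potassium channel / Times: dye 90 min then compound 20 min, both at room temperature / Detection: kinetic thallium influx fluorescence with FluxOR dye, 10 s baseline, 110 s post-stimulus / Benchmarks: buffer-only wells as 0% and R-L3 activator as 100% / Replicates: each compound tested in duplicate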
SMILES,outcome,potentiation
O=c1c2cc(Cl)cc(Cl)c2nc2n1CCC2,inactive,–
COc1ccc(C(=O)NC(=S)N2CCC(C)CC2)cc1Br,–,90% (active)
O=C(NC(=S)NCc1ccccc1)c1ccc(Br)o1,–,313% (active)
Fc1ccc(/C=N/NC(=S)Nc2ccc(Cl)cc2)cc1F,inactive,–
CC1=NN(C(=O)c2csc(C(C)C)c2)C(O)(C(F)(F)F)C1 (stereo not given),–,61.5% (active)
COC(=O)c1ccsc1NC(=O)CN1CCN(Cc2ccc3c(c2)OCO3)CC1,inactive,–
O=C(NNC(=O)c1ccc(Cl)c(Cl)c1)c1ccncc1,–,18.5% (active)
O=C(ONC1=NCCCCC1)c1ccc(Cl)cc1,inactive,–
CCOC(=O)CSc1nc2ccccc2c(=O)n1-c1ccc(C)cn1,inactive,–
CCCCn1c(=S)[nH]c2ncccc2c1=O,–,34.5% (active)
COc1cccc2sc(Nc3nnc(-c4ccc(F)cc4)o3)nc12,–,202% (active)
Cc1ccc(O)c(C(=O)CC(=O)c2cccc(F)c2)c1,–,24% (active)
C/C(=N\NC(=O)c1cccc(Br)c1)c1ccccn1,inactive,–
COc1ccc(N2CCN(C(=S)NC(=O)c3cccs3)CC2)c([N+](=O)[O-])c1,–,74.5% (active)
COc1ccccc1NC(=O)Cn1cnc2c(oc3nc4c(cc32)CCCC4)c1=O,inactive,–
Cc1cc(/C=C2\C(=N)N3N=C(C(C)C)SC3=NC2=O)c(C)n1Cc1ccccc1,inactive,–
CNCc1ccccc1Sc1cccc2ccccc12,inactive,–
Cc1cc(C(c2cc(C)c(N)c(C)c2)c2ccco2)cc(C)c1N,–,138% (active)
CCOC(=O)/C(C)=N/NC(=O)c1cccc([N+](=O)[O-])c1,–,49% (active)
N#CC1(c2ccc(NC(=O)c3ccccc3F)cc2)CCCC1,inactive,–

SMILES,outcome,potentiation
COc1ccc(OC)c(NC(=O)C(=O)NNC(=O)C23CC4CC(CC(C4)C2)C3)c1,–,244% (active)
S=C(Nc1ccc(Br)cc1)N1CCn2cccc2C1c1cccnc1 (stereo not given),inactive,–
Oc1c(N=NC(=S)Nc2ccccc2F)c2ccccc2n1Cc1ccccc1,–,49% (active)
COc1ccc(/C=C2\SC(=Nc3ccccc3OC)NC2=O)cc1,inactive,–
CC(CCc1ccccc1)NC(=S)NC(=O)c1ccco1 (stereo not given),–,69.5% (active)
Cn1c(=O)n(CCc2ccccc2)c2ccccc21,inactive,–
CCN(CC)C(=O)c1[nH]cnc1C(=O)NCC(=O)OC(C)(C)C,inactive,–
CCCCCCCCCCCCN1[C@@H](CC(=O)O)c2cc(F)ccc2S1(=O)=O,–,76% (active)
OC(C#CCCN1CCCCC1)(c1ccccc1)c1ccccc1,inactive,–
COc1ccc(OCc2cc(C(=O)N(C)CC3CCCCO3)no2)c(Cl)c1 (stereo not given),–,17.5% (active)
Cc1ccc(S(=O)(=O)NN2C(=O)/C(=C/c3cccs3)SC2=S)cc1,–,22.5% (active)
Cc1cc(-c2csc3nc[nH]c(=S)c23)cc(C)c1C,–,255% (active)
COc1ccc(/C=N/N=C2/NC(=O)C(c3ccccc3)S2)c(OC)c1 (stereo not given),inactive,–
Cc1ccc(-n2cccc2/C=C2\C(=N)N3N=C(C(C)C)SC3=NC2=O)cc1,–,23.5% (active)
Cc1nc(SC(C)C(=O)c2c(N)n(C)c(=O)n(C)c2=O)c2c(C)c(C)sc2n1 (stereo not given),–,86% (active)
CC(C)c1ccc(C(=O)NC2=NCCS2)cc1,inactive,–
N#C/C(=C\c1ccc(-c2ccccc2[N+](=O)[O-])o1)C(=O)Nc1nc(-c2cccs2)cs1,–,56% (active)
Cc1ccc(F)cc1S(=O)(=O)NCc1ccc(N2CCN(C)CC2)cc1,inactive,–
CCOc1ccc2nc(N3C(=O)/C(=C/c4ccccc4)NC3=S)sc2c1,–,367% (active)
O=C(NC(=S)Nc1cccnc1)c1cc2ccccc2o1,–,35% (active)
